Assay outcomes from PubChem BioAssay.
A selection: hits, their analogues and other compounds. The true share with any hit is near 3.5%.
MrgX1 antagonist – antagonists of human MrgX1 receptor; Q96LB2; MRGX1-HEK293 calcium flux, Fluo-4, BAM8-22 antagonism; active compounds read low; B-score at 10 µM; 1.3% of 310,000 active; AID 588676;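 active = calcium-response B-score plate-corrected more than 3 library SD below zero, starting fluorescence within 5 deviations, no agonist response on first addition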;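 note: peak minus trough fluorescence over baseline after final BAM8-22 challenge near maximal dose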
Target sequence (Q96LB2 whole entry, looked up): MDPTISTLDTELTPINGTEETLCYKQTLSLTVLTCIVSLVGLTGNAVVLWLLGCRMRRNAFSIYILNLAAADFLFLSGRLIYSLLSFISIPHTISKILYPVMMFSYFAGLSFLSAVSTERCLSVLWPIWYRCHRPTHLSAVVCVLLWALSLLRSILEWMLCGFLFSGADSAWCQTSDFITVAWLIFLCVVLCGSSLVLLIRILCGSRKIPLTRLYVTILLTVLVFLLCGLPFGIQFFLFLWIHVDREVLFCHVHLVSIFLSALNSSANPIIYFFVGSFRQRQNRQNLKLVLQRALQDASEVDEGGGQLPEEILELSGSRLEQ
MrgX1 agonist – human MrgX1 receptor agonism, primary screen; B-score at 10 µM; Q96LB2; AID 588627; MrgX1-HEK293 cells, Fluo-4 calcium fluorescence, agonist mode; active compounds read high; 0.44% of 310,000 active;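 active = calcium response B-score plate-corrected fluorescence ratio at least 3 library SD, with starting fluorescence B-score inside 5 SD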
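Assay system: stable human MrgX1 HEK293 cell line. Quantity: 15,000 cells per well. Schedule: cells plated overnight, dye loaded 0.5 h 37 °C, 0.5 h room temperature. Detection: Fluo-4 NW calcium-flux fluorescence, kinetic read. Read-out basis: peak-minus-minimum fluorescence over baseline, converted to B scores. Control set: positive and negative control wells on each plate.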
MrgX1 PAM – human MrgX1 positive allosteric modulation, primary screen; Q96LB2; MrgX1-HEK293, Fluo-4 calcium flux, FDSS; active compounds read high; B-score at 10 µM; 0.63% of 310,000 active;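 active = plate-corrected calcium response at least 3 library SD above typical, normal starting fluorescence, not activating the receptor alone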;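 note: compound read alongside a low EC10 to EC30 dose of BAM8-22 agonist; peak minus trough fluorescence over baseline measured at the second addition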
RGS4 act – potentiators or activators of RGS4. HEK293 M3R/inducible RGS4, carbachol calcium flux Fluo4; active compounds read low. B-score at 10 µM. 0.92% of 310,000 active. AID 463111;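 active = B-score of the integrated calcium signal more than 4 SD below the library mean, with starting fluorescence not abnormally high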;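 note: negative B-score means reduced calcium response which marks RGS4 activation or potentiation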
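Also added: carbachol at ECmax as muscarinic agonist stimulus; Assay system: HEK293 cells with stable M3R and inducible RGS4; Timing: overnight RGS4 induction, 30 min dye load 37 °C, 20 min compound RT; Measured by: Fluo4-AM (2 µM) calcium-flux fluorescence, kinetic read.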
RGS4 inh – inhibitors of human RGS4; B-score at 10 µM; HEK293 M3R/RGS4 inducible, Fluo-4 calcium flux; active compounds read high; triggered by carbachol at its EC20; P49798; 0.45% of 310,000 active; AID 463165;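 active = B-score, a plate-corrected calcium signal, over three deviations above library mean, with baseline fluorescence within five deviations of library mean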;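 note: RGS4 expression induced by doxycycline in cells with stable M3 receptor; B-score is computed from the integrated fluorescence ratio over baseline after carbachol; higher B-score means a larger calcium signal and so more RGS4 inhibition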
Target sequence (P49798 whole entry, looked up): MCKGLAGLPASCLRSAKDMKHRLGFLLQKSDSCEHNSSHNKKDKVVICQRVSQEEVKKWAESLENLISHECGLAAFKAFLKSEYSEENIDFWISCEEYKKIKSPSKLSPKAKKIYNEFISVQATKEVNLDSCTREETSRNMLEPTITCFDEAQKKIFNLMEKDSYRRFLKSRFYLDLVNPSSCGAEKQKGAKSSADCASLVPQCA
MrgX1 ag confirm – human MrgX1 agonism, re-confirmation screen | shares compounds with MrgX1 agonist | MrgX1-HEK293, Fluo-4 calcium fluorescence, FDSS | activation, % at 10 µM | 78% of 600 active | AID 602412;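 active = calcium signal rise, corrected for plate position, at least 3 library SD high, with starting brightness within 5 such deviations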
HEK293 Ca flux – MrgX1 antagonist counter-screen hit in parental HEK293 cells; shares compounds with MrgX1 antagonist; Fluo-4 calcium fluorescence, FDSS; fluorescence ratio F(max-min)/F0 at 10 µM; 2% of 4,000 active; AID 624111;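 active = duplicate-averaged calcium fluorescence ratio at least three times the standard deviation of buffer wells, a nonspecific response in parental cells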
HEK293 Ca counter – MrgX1 allosteric activator counter-screen hit in parental HEK293 cells; shares compounds with MrgX1 antagonist; parental HEK293 calcium flux, Fluo-4 fluorescence ratio; active compounds read high; fluorescence ratio F(max-min)/F0 at 10 µM; 0.4% of 4,000 active;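 active = calcium fluorescence ratio, averaged over duplicates, at least 3 SD of the buffer-well ratio, meaning a nonspecific response in receptor-free cells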;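 note: untransfected parental HEK293 lacking MrgX1 used as counterscreen for MrgX1 allosteric activators; fluorescence change taken during the second addition on a kinetic imager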
HEK293 Ca cntr2 – counter-screen for MrgX1 activators: effect in parental HEK293 cells | 8.7% of 4,000 active | Fluo-4 calcium fluorescence (FDSS); active compounds read high | fluorescence ratio F(max-min)/F0 at 10 µM | shares compounds with MrgX1 antagonist;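 active = calcium fluorescence ratio at least three times the spread of buffer wells, meaning a non-specific response in parental cells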
A number is an active result; . = inactive; / = not tested or not shown.

SMILES | MrgX1 antagonist | MrgX1 agonist | MrgX1 PAM | RGS4 act | RGS4 inh | MrgX1 ag confirm | HEK293 Ca flux | HEK293 Ca counter | HEK293 Ca cntr2
Cc1ccc(Cn2c(N)nc3ccccc32)cc1 | . | 30 | . | . | . | 78% | . | . | .
Cc1ccc2nc(NC(=O)CSc3nncc(=O)n3N)sc2c1 | . | . | . | . | . | / | / | / | /
N#CC1=C(SCc2ccccc2)NC(=O)CC1c1ccco1 (stereo unspecified) | . | 41 | . | . | . | 180% | . | . | .
Cc1cc(C)n(/N=C/c2ccccc2O)c(=O)c1 | . | . | . | . | . | / | / | / | /
Cc1sc(NC(=O)c2ccc(F)cc2)c(CN2CCCCCC2)c1C | . | . | . | . | . | / | / | / | /
CCOC(=O)CN1N=C(c2ccc(Cl)cc2)CCC1=O | . | . | . | . | . | / | / | / | /
CC(=O)Nc1ccc(S(=O)(=O)N2CCC(c3nc4ccc(C)cc4[nH]3)CC2)cc1 | . | . | . | . | . | / | / | / | /
CCOC(=O)c1cnn2c(C)cc(-c3ccc(F)cc3)nc12 | . | 26 | . | . | . | . | . | . | .
COc1ccc(C2C=C(c3ccccc3)Nc3nnnn32)cc1 (stereo unspecified) | . | 33 | . | . | . | . | . | . | .
Cc1ccc(N2CC(C(=O)Nc3nc4ccc(S(C)(=O)=O)cc4s3)CC2=O)cc1 (stereo unspecified) | . | . | . | . | . | / | / | / | /
CCc1nc2c(c(=O)c3ccccc3n2C)c(=O)n1C1CCCCCC1 | . | 117 | . | . | . | 481% | . | . | 97
CCOc1ncccc1C(=O)OCc1ccc(C#N)cc1 | . | . | . | . | . | / | / | / | /
COc1ccc(-n2ccnc2)cc1 | . | . | . | . | . | / | / | / | /
CCCCNC(=S)Nc1ccc(F)cc1 | . | . | . | . | . | / | / | / | /
CCOc1ccc(NC2=NCC(=O)N2CCc2ccccc2)cc1 | . | 27 | . | . | . | 122% | . | . | .
O=C(Nc1nnc(-c2ccc3c(c2)CCCC3)o1)c1ccccc1 | . | 28 | . | . | . | 140% | . | . | 51
CC(C)C(=O)c1ccc(O)c(O)c1 | . | . | . | . | . | / | / | / | /
c1ccc(-c2ccc(-c3cn4c(n3)CCC4)cc2)cc1 | . | . | . | . | . | / | / | / | /
COC(=O)CC1=C(C(=O)OC)C(c2ccc3c(c2Cl)OCO3)C(C#N)=C(N)O1 (stereo unspecified) | . | 41 | . | . | . | 172% | . | . | .
CCC1c2ccc(C)n2CCN1C(=O)Nc1ccccc1C(=O)OC (stereo unspecified) | . | 29 | . | . | . | . | . | . | .
Cc1ccc(C(=O)N2CCCC(CCC(=O)N3CCN(c4ccccn4)CC3)C2)cn1 (stereo unspecified) | . | . | . | . | . | / | / | / | /
CCOc1ccccc1/C=N/n1nnnc1N | . | . | . | . | . | / | / | / | /
NNC(=O)Cn1nc(-c2ccccc2)c2ccccc2c1=O | . | . | . | . | . | / | / | / | /
Cc1cnc(NC(=O)C2CC=CCC2)s1 (stereo unspecified) | . | . | . | . | . | / | / | / | /
COc1ccc(OC)c(NC(=O)CCN2CCN(CCO)CC2)c1 | . | . | . | . | . | / | / | / | /
SMILES | MrgX1 antagonist | MrgX1 agonist | MrgX1 PAM | RGS4 act | RGS4 inh | MrgX1 ag confirm | HEK293 Ca flux | HEK293 Ca counter | HEK293 Ca cntr2
O=C(NC1CCCCCC1)c1ccc(Br)o1 | . | . | . | . | . | / | / | / | /
CCc1nonc1NC(=O)COc1cc(C)c(Cl)c(C)c1 | . | . | . | . | . | / | / | / | /
Cc1cccc(C(=O)NC(=S)NNC(=O)c2cccs2)c1 | . | 173 | . | . | . | 647% | . | . | 140
O=C(N/N=C/c1cc([N+](=O)[O-])cc(Br)c1O)C12CC3CCC(CC(C3)C1)C2 | . | 73 | . | . | . | 175% | . | . | 92
O=c1oc(-c2ccccc2Cl)nc2ccsc12 | . | 51 | . | . | . | 210% | . | . | 60
Nc1nc2ccccc2n1Cc1ccc(Cl)c(Cl)c1 | . | 36 | . | . | . | 164% | . | . | .
COc1ccc(S(=O)(=O)CC(=O)c2cc3cc(Br)ccc3oc2=O)cc1 | . | 70 | . | . | . | 326% | . | . | 61
CC(C)(C)c1ccc(S(=O)(=O)/N=C2\C=C(NS(=O)(=O)c3ccccc3)C(=O)c3ccccc32)cc1 | . | 27 | . | . | . | 80% | . | . | 57
COc1cc(/C=C2/C(=N)N3C(SC)=NSC3=NC2=O)ccc1OC(=O)c1ccco1 | . | 71 | . | . | . | 227% | . | . | 48
Cc1c(N(C(=O)c2ccccn2)C2(C(=O)NC3CCCCC3)CCCCC2)c(=O)n(-c2ccccc2)n1C | . | . | . | . | . | / | / | / | /
O=C(CCl)Nc1cccc(S(=O)(=O)N2CCCCCC2)c1 | . | 42 | . | . | . | 165% | . | . | .
COC(=O)c1cc(=O)n(CCc2ccccc2F)c(=Nc2ccc(F)c(Cl)c2)s1 | . | . | . | . | . | / | / | / | /
CCOC(=O)c1cnc(N)nc1C(F)(F)F | . | . | . | . | . | / | / | / | /
COc1ccc(CNc2ccc(C)cc2)cc1Br | . | . | . | . | . | / | / | / | /
COc1ccccc1C(=O)NNC(=S)NC(=O)c1cccs1 | . | 80 | . | . | . | 476% | . | . | 111
CN1CCN(CC#CC(C)(O)C2CC3C=CC2C3)CC1 (stereo unspecified) | . | . | . | . | . | / | / | / | /
Cc1ccc(C(=O)NC2CCCCC2)cc1 | . | . | . | . | . | / | / | / | /
COC(=O)Cn1c(=O)c2c(n(Cc3ccccc3)c1=O)N/C(=C/c1ccc(Br)cc1)C2=O | . | 45 | . | . | . | 383% | . | . | 72
Cc1ccccc1-n1sc2cc(F)ccc2c1=O | . | 40 | . | / | / | 303% | . | . | 66
CNc1nc(NCc2ccccc2)c2ccccc2n1 | . | 76 | . | . | . | 253% | . | . | .
CC1CCCN(C(=O)Nc2ccc(Br)cc2Cl)C1 (stereo unspecified) | . | . | . | . | . | / | / | / | /
COc1cc2ncnc(NCc3ccc(Cl)cc3)c2cc1OC | . | 33 | . | . | . | 136% | . | . | .
